The source of these data is ChEMBL document CHEMBL1148427, “Diastereoselective synthesis and configuration-dependent activity of (3-substituted-cycloalkyl)glycine pyrrolidides and thiazolidides as dipeptidyl peptidase IV inhibitors” (Bioorg Med Chem Lett, 2004).

Each structure is given as a SMILES string.

Test [1] can be described thus: Inhibitory activity against human aminopeptidase P.
For a further test, the target named is Dipeptidyl peptidase 4 (Homo sapiens, UniProt P27487). The test is described as follows: Inhibitory activity against human recombinant Dipeptidylpeptidase IV. An outline of the steps:
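Human recombinant enzyme run in a fluorometric assay with Gly-Pro-AMC as substrate. Cleavage releases fluorescent 7-amino-4-methylcoumarin, which is read to give IC50 values.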

For the next test, the target named is Dipeptidyl peptidase 2 (Homo sapiens, UniProt Q9UHL4). The test is described as follows: Inhibitory activity against human quiescent cell proline dipeptidase.
A further test deals with T1, Prolyl endopeptidase (Homo sapiens, UniProt P48147).
T1 sequence (P48147 whole entry): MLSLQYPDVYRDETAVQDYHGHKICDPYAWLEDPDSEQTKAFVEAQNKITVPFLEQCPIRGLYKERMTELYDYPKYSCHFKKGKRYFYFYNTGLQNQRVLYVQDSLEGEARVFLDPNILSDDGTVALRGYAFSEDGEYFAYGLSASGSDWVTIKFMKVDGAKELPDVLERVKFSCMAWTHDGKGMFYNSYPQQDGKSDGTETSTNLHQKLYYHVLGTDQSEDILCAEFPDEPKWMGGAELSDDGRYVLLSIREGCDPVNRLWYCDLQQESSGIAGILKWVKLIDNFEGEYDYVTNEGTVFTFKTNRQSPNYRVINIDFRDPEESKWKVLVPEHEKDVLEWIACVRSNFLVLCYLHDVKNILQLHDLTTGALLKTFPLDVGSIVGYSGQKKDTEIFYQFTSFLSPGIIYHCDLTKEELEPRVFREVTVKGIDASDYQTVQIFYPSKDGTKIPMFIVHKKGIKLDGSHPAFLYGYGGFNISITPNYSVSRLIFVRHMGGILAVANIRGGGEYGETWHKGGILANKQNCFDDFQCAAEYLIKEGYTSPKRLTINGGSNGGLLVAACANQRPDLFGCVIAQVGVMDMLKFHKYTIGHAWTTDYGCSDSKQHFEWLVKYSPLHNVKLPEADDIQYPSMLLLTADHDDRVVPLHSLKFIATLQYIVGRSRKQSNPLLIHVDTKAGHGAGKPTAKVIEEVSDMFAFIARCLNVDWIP
The test is described as follows: Inhibitory activity against human prolylendopeptidase.

Chain of Dipeptidyl peptidase 4 (P27487 whole entry): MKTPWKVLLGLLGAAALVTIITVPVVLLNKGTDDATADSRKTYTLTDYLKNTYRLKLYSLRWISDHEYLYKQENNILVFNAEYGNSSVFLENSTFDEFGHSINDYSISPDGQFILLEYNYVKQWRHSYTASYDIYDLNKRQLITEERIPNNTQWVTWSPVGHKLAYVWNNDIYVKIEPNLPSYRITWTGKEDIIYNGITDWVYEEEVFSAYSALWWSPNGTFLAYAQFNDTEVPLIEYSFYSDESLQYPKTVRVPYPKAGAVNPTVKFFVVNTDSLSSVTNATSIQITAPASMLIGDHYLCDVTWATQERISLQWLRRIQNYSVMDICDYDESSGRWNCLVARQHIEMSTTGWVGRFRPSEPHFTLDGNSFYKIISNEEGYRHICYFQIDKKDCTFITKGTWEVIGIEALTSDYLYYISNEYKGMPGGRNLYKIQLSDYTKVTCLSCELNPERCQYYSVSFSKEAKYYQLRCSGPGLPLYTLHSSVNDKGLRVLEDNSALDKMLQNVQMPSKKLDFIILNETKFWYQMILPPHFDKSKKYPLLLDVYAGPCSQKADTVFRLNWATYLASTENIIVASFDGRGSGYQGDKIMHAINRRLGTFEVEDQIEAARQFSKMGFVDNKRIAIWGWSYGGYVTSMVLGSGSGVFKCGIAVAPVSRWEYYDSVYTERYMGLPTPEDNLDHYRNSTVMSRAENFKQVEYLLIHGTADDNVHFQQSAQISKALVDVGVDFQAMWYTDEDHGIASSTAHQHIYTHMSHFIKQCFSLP

For orientation: IC50 means the concentration needed to halve the response being measured. In test [1], `O=C(N[C@H](C(=O)N1CCCC1)[C@@H]1CC[C@@H](OC(=O)c2ccc([N+](=O)[O-])cc2)C1)OCc1ccccc1` registered an IC50 above 100000 nM.

`O=C(N[C@H](C(=O)N1CCCC1)[C@@H]1CC[C@H](O)C1)OCc1ccccc1` registered an IC50 in test [1] above 100000 nM.

The compound `COC1=N[C@H](C(C)C)C(OC)=N[C@H]1[C@H]1CC[C@@H](O)C1` showed an IC50 in test [1] above 100000 nM.

In test [1], `COC1=N[C@H](C(C)C)C(OC)=N[C@H]1[C@H]1CCC(=O)C1` showed a half-maximal inhibitory concentration (IC50) above 100000 nM.

Turning to `N[C@H](C(=O)N1CCCC1)[C@H]1CC[C@H](NS(=O)(=O)c2ccc(S(=O)(=O)C(F)(F)F)cc2)C1`, the results for the IC50 (on Dipeptidyl peptidase 4; against Dipeptidyl peptidase 2; in test [1]) were 220 nM, 110 nM and above 100000 nM, respectively.

In turn, `COC(=O)[C@H](NC(=O)OC(C)(C)C)[C@H]1CC[C@@H](O)C1` came in with an IC50 in test [1] above 100000 nM.

`COC1=N[C@H]([C@@H]2CC[C@H](O)C2)C(OC)=N[C@H]1C(C)C`: in test [1], the IC50 is above 100000 nM.

Take `N[C@H](C(=O)N1CCCC1)[C@@H]1CC[C@@H](NS(=O)(=O)c2ccc(OC(F)(F)F)cc2)C1`: the IC50 at Dipeptidyl peptidase 4 was 170 nM; against Dipeptidyl peptidase 2 it was 1700 nM; against Prolyl endopeptidase, above 100000 nM; in test [1] it was above 100000 nM.

For `CS(=O)(=O)c1ccc(S(=O)(=O)N[C@H]2CC[C@H]([C@H](N)C(=O)N3CCCC3)C2)cc1`, the IC50 is 130 nM on Dipeptidyl peptidase 4, 19000 nM against Dipeptidyl peptidase 2, above 100000 nM against Prolyl endopeptidase and above 100000 nM in test [1].

Take `N[C@H](C(=O)N1CCCC1)[C@@H]1CC[C@@H](NS(=O)(=O)c2ccc(S(N)(=O)=O)cc2)C1`: the figures for the IC50 (at Dipeptidyl peptidase 4; on Dipeptidyl peptidase 2; in test [1]) were 46 nM, 2300 nM and above 100000 nM, respectively.

In the case of `CS(=O)(=O)c1ccc(S(=O)(=O)N[C@@H]2CC[C@@H]([C@H](N)C(=O)N3CCCC3)C2)cc1`, the IC50 on Dipeptidyl peptidase 4 is 13 nM; against Dipeptidyl peptidase 2, 1600 nM; against Prolyl endopeptidase it was above 100000 nM; in test [1] it was above 100000 nM.

`COC1=N[C@@H](C(C)C)C(OC)=NC1`: the IC50 in test [1] was above 100000 nM.

Consider `N[C@H](C(=O)N1CCCC1)[C@H]1CC[C@@H](OC(=O)Nc2ccc(I)cc2)C1`, for which the values for the IC50 (at Dipeptidyl peptidase 4; on Dipeptidyl peptidase 2; in test [1]) were 660 nM, 160 nM and above 100000 nM, respectively.

Turning to `N[C@H](C(=O)N1CCCC1)[C@H]1CC[C@@H](NC(=O)c2cccc3ccccc23)C1`, the values for the half-inhibitory concentration (IC50) (on Dipeptidyl peptidase 4; on Dipeptidyl peptidase 2; in test [1]) were 230 nM, 990 nM and above 100000 nM, respectively.

As to `COC(=O)[C@@H](NC(=O)OC(C)(C)C)[C@H]1CC[C@@H](O)C1`, the IC50 in test [1] was above 100000 nM.

Consider `N[C@H](C(=O)N1CCCC1)[C@@H]1CC[C@@H](NS(=O)(=O)c2ccc(C(=O)O)cc2)C1`, for which the IC50 is 110 nM at Dipeptidyl peptidase 4, 5000 nM on Dipeptidyl peptidase 2 and above 100000 nM in test [1].

In test [1], `COC1=N[C@H](C(C)C)C(OC)=N[C@H]1[C@H]1CC[C@H](O)C1` displayed an IC50 above 100000 nM.

`COC1=N[C@H](C(C)C)C(OC)=NC1` displayed an IC50 in test [1] above 100000 nM.

In the case of `COc1ccc(NC(=O)O[C@@H]2CCC[C@H]([C@H](N)C(=O)N3CCSC3)C2)cc1`, the values for the IC50 (on Dipeptidyl peptidase 4; against Dipeptidyl peptidase 2; in test [1]) were 83 nM, 220 nM and above 100000 nM, respectively.

On to `N[C@H](C(=O)N1CCCC1)[C@@H]1CC[C@H](NS(=O)(=O)c2ccc(S(N)(=O)=O)cc2)C1`, for which the IC50 on Dipeptidyl peptidase 4 was 250 nM; against Dipeptidyl peptidase 2 it was 3100 nM; in test [1], above 100000 nM.

With `N[C@H](C(=O)N1CCCC1)[C@H]1CC[C@H](NS(=O)(=O)c2ccc(S(N)(=O)=O)cc2)C1`, the IC50 was 83 nM on Dipeptidyl peptidase 4, 22 nM on Dipeptidyl peptidase 2 and above 100000 nM in test [1].

Regarding `N[C@@H](C(=O)N1CCSC1)[C@H]1CC[C@@H](OC(=O)Nc2cccc3ccccc23)C1`, the IC50 is 1700 nM on Dipeptidyl peptidase 4, 110 nM against Dipeptidyl peptidase 2 and above 100000 nM in test [1].

For the compound `N[C@H](C(=O)N1CCCC1)[C@H]1CC[C@H](NS(=O)(=O)c2ccc(C(=O)O)cc2)C1`, the results for the IC50 (at Dipeptidyl peptidase 4; against Dipeptidyl peptidase 2; in test [1]) were 72 nM, 12000 nM and above 100000 nM, respectively.

`N[C@H](C(=O)N1CCCC1)[C@@H]1CC[C@H](NC(=O)Nc2cccc3ccccc23)C1`: the concentration for half-maximal inhibition (IC50) at Dipeptidyl peptidase 4 is 440 nM; against Dipeptidyl peptidase 2 it was 1300 nM; in test [1] it was above 100000 nM.

For the compound `N[C@H](C(=O)N1CCCC1)[C@H]1CC[C@H](OC(=O)Nc2ccc(I)cc2)C1`, the IC50 at Dipeptidyl peptidase 4 was 180 nM; at Dipeptidyl peptidase 2, 260 nM; in test [1] it was above 100000 nM.

As to `N[C@H](C(=O)N1CCCC1)[C@@H]1CC[C@H](OC(=O)Nc2ccc(I)cc2)C1`, the IC50 is 670 nM on Dipeptidyl peptidase 4, 250 nM against Dipeptidyl peptidase 2 and above 100000 nM in test [1].

For `N[C@H](C(=O)N1CCSC1)[C@H]1CC[C@@H](OC(=O)Nc2cccc(F)c2)C1`, the IC50 was 210 nM at Dipeptidyl peptidase 4, 75 nM against Dipeptidyl peptidase 2, above 100000 nM against Prolyl endopeptidase and above 100000 nM in test [1].

As to `N[C@H](C(=O)N1CCCC1)[C@H]1CC[C@@H](OC(=O)Nc2ccccc2-c2ccccc2)C1`, the IC50 on Dipeptidyl peptidase 4 was 3900 nM; against Dipeptidyl peptidase 2, 870 nM; in test [1], above 100000 nM.

Turning to `N[C@H](C(=O)N1CCSC1)[C@H]1CC[C@@H](OC(=O)Nc2ccc(Cl)c(Cl)c2)C1`, the figures for the IC50 (at Dipeptidyl peptidase 4; against Dipeptidyl peptidase 2; in test [1]) were 280 nM, 14 nM and above 100000 nM, respectively.

With `COc1ccc(NC(=O)O[C@@H]2CC[C@H]([C@H](N)C(=O)N3CCSC3)C2)cc1`, the IC50 is 240 nM on Dipeptidyl peptidase 4, 43 nM at Dipeptidyl peptidase 2 and above 100000 nM in test [1].

Take `N[C@H](C(=O)N1CCCC1)[C@@H]1CC[C@@H](OC(=O)Nc2ccc(I)cc2)C1`: the results for the IC50 (at Dipeptidyl peptidase 4; against Dipeptidyl peptidase 2; in test [1]) were 110 nM, 820 nM and above 100000 nM, respectively.

Consider `COc1ccc(NC(=O)O[C@H]2CCC[C@H]([C@H](N)C(=O)N3CCCC3)C2)cc1`, for which the IC50 was 480 nM at Dipeptidyl peptidase 4, 780 nM on Dipeptidyl peptidase 2, above 100000 nM at Prolyl endopeptidase and above 100000 nM in test [1].

In turn, `O=C(N[C@H](C(=O)N1CCCC1)[C@@H]1CC[C@@H](O)C1)OCc1ccccc1` came in with an IC50 in test [1] above 100000 nM.

`COc1ccc(NC(=O)O[C@@H]2CC[C@H]([C@H](N)C(=O)N3CCCC3)C2)cc1`: the IC50 was 1100 nM at Dipeptidyl peptidase 4, 630 nM on Dipeptidyl peptidase 2 and above 100000 nM in test [1].

Consider `COC1=N[C@H](C(C)C)C(OC)=N[C@H]1[C@H]1CCCC(O)C1` (some centres undefined), for which the 50% inhibitory concentration (IC50) in test [1] was above 100000 nM.

In test [1], `COC(=O)[C@H](NC(=O)OCc1ccccc1)[C@@H]1CC[C@H](O)C1` gave an IC50 above 100000 nM.

Compound `COC(=O)[C@@H](NC(=O)OCc1ccccc1)[C@@H]1CC[C@H](O)C1` yielded an IC50 in test [1] above 100000 nM.

In the case of `N[C@H](C(=O)N1CCCC1)[C@H]1CC[C@@H](NC(=O)Nc2cccc3ccccc23)C1`, the IC50 at Dipeptidyl peptidase 4 is 110 nM; against Dipeptidyl peptidase 2 it was 270 nM; in test [1] it was above 100000 nM.

With `CN(C)S(=O)(=O)c1ccc(S(=O)(=O)N[C@H]2CC[C@H]([C@H](N)C(=O)N3CCCC3)C2)cc1`, the values for the IC50 (on Dipeptidyl peptidase 4; against Dipeptidyl peptidase 2; in test [1]) were 110 nM, 53 nM and above 100000 nM, respectively.

Turning to `COc1ccc(NC(=O)O[C@@H]2CCC[C@H]([C@H](N)C(=O)N3CCCC3)C2)cc1`, the IC50 on Dipeptidyl peptidase 4 is 180 nM; against Dipeptidyl peptidase 2, 2500 nM; on Prolyl endopeptidase it was above 100000 nM; in test [1], above 100000 nM.

Take `N[C@H](C(=O)N1CCCC1)[C@@H]1CC[C@@H](NC(=O)Nc2cccc3ccccc23)C1`: the IC50 at Dipeptidyl peptidase 4 is 94 nM; against Dipeptidyl peptidase 2, 430 nM; in test [1], above 100000 nM.

Regarding `COc1ccc(NC(=O)O[C@H]2CC[C@H]([C@H](N)C(=O)N3CCCC3)C2)cc1`, the IC50 at Dipeptidyl peptidase 4 was 270 nM; against Dipeptidyl peptidase 2 it was 1400 nM; in test [1] it was above 100000 nM.

`N[C@H](C(=O)N1CCCC1)[C@H]1CC[C@@H](NS(=O)(=O)c2ccc(OC(F)(F)F)cc2)C1`: the IC50 on Dipeptidyl peptidase 4 is 550 nM; at Dipeptidyl peptidase 2 it was 750 nM; on Prolyl endopeptidase it was above 100000 nM; in test [1], above 100000 nM.

With `N[C@H](C(=O)N1CCCC1)[C@H]1CC[C@H](O)C1`, the IC50 on Dipeptidyl peptidase 4 was 840 nM; against Dipeptidyl peptidase 2 it was 46000 nM; against Prolyl endopeptidase, above 100000 nM; in test [1], above 100000 nM.

With `COc1ccc(NC(=O)O[C@H]2CCC[C@H]([C@H](N)C(=O)N3CCSC3)C2)cc1`, the figures for the IC50 (at Dipeptidyl peptidase 4; on Dipeptidyl peptidase 2; in test [1]) were 420 nM, 440 nM and above 100000 nM, respectively.

In the case of `CS(=O)(=O)c1ccc(S(=O)(=O)N[C@H]2CC[C@@H]([C@H](N)C(=O)N3CCCC3)C2)cc1`, the IC50 at Dipeptidyl peptidase 4 was 420 nM; against Dipeptidyl peptidase 2, 4000 nM; against Prolyl endopeptidase, above 100000 nM; in test [1] it was above 100000 nM.
